Test results: PubChem BioAssay AID504491 (The Scripps Research Institute Molecular Screening Center, 2011)
Calls of active or inactive are those of the source.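 How the source made its calls: active means inhibition of the target enzyme PAFAH2 of at least 50%, whatever the off-target enzymes show; inactive means PAFAH2 inhibition under 50%.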

Experiments:
Assay in all cases: PAFAH2 inhibitors in proteome by ABPP, late-stage follow-up, selectivity assay, cell lysate, gel-based fluorescence ABPP, carbamate vs triazole urea (AID 504491)
[1] = system: APEH; conditions: BW5147 mouse T-cell proteome, gel ABPP FP-Rh, 30 min, at 20 µM, stronger effect = higher value
In short: (§1)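 material = mouse BW5147 T-cell soluble lysate | quantity = proteome at 1 mg/mL protein | buffer or medium = Dulbecco's phosphate-buffered saline | schedule = compound with proteome 30 min, then probe 30 min, both 25 °C | detection = SDS-PAGE separation with in-gel fluorescence scanning | read-out basis = % inhibition of band intensity relative to DMSO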

[2] = system: LYPLA2; conditions: BW5147 mouse T-cell proteome, gel ABPP FP-Rh, 30 min, at 20 µM, stronger effect = higher value
In short: as §1

[3] = system: LYPLA1; conditions: BW5147 mouse T-cell proteome, gel ABPP FP-Rh, 30 min, at 20 µM, stronger effect = higher value
In short: as §1

[4] = system: ESD; conditions: BW5147 mouse T-cell proteome, gel ABPP FP-Rh, 30 min, at 20 µM, stronger effect = higher value
In short: as §1

[5] = system: ABHD11; conditions: BW5147 mouse T-cell proteome, gel ABPP FP-Rh, 30 min, at 20 µM, stronger effect = higher value
In short: as §1

[6] = biological target: Platelet-activating factor acetylhydrolase 2, cytoplasmic (Mus musculus) (UniProt Q8VDG7); conditions: BW5147 mouse T-cell proteome, gel ABPP FP-Rh, 30 min; PAFAH2; at 20 µM; stronger effect = higher value
In short: as §1

Sequence of Platelet-activating factor acetylhydrolase 2, cytoplasmic (Mus musculus) (Q8VDG7 whole entry, looked up): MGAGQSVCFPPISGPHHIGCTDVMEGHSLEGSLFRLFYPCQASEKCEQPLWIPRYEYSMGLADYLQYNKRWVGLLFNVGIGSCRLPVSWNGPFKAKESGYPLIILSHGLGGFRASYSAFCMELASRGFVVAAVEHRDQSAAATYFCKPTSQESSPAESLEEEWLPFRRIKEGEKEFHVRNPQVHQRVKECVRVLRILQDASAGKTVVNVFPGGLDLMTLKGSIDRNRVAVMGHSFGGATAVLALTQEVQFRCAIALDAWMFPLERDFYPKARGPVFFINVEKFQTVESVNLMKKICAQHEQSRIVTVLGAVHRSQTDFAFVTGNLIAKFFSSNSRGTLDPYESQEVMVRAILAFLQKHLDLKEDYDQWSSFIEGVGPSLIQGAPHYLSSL

inhibition [1]	inhibition [2]	inhibition [3]	inhibition [4]	inhibition [5]	inhibition [6]	Structure (SMILES)
0% (inactive)	0% (inactive)	0% (inactive)	0% (inactive)	100%	0% (inactive)	O=C(Oc1ccc([N+](=O)[O-])cc1)N1CCCCC1
100%	100%	100%	100%	100%	100%	O=C(N1CCCCC1)n1ccnn1
